AP complement: orthogonal test for alternative complement pathway inhibitors; 62,000 compounds, 0.08% hits; Human serum alternative complement pathway, LPS-coated ELISA, C3 deposition; tested in compound mixtures; inhibition, % at 5 µM;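 active = inhibition above 30% in each of the two pooled mixtures holding the compound, so the lower value exceeds 30%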
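Medium: diluted human serum in Mg2+-EGTA GVB++. Assay system: human serum complement alternative pathway, C3 deposition onto LPS. Also added: Plate-bound LPS. Technique: Anti-C3 ELISA, OD 450 nm. Measure: percent inhibition. Incubation: 1 h at 37 °C. Dosing: 5 µM each compound, pools of ten, 50 µM per pool.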
D1 mod: allosteric modulators of human D1 dopamine receptor; P21728; HEK293 D1, CRE-luciferase, dopamine EC30 potentiation; actives deviate in either direction; B-score at 10 µM; 58,000 compounds, 5.9% hits; AID 641;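 active = luminescence count or its row- and column-corrected plate score outside the 99.7% band of the plate's sample wells, on either side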
Target sequence (P21728 whole entry, looked up): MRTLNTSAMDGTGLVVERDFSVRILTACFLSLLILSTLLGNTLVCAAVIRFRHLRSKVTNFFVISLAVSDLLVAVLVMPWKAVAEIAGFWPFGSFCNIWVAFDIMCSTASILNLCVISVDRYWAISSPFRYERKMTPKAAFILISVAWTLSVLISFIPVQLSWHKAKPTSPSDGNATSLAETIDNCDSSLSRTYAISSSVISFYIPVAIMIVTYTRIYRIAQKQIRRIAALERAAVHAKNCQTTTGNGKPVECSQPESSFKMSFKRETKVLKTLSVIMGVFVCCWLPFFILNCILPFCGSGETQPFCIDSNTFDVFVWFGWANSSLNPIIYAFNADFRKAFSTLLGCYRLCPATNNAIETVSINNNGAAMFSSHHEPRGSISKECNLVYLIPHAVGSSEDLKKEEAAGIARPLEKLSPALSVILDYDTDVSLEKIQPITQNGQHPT
WNV NS2B-NS3 inh: inhibitors of West Nile virus NS2B-NS3 protease; 65,000 compounds, 0.18% hits; WNV NS2B-NS3 protease, fluorogenic substrate Ex360/Em465; stronger effect = lower value; AID 577; z-score (concentration not given with the values); in the data active = z-score below about -3
DAT uptake mod: human DAT dopamine uptake with cocaine, either direction | AID 449768 | 110,000 compounds, 1.3% hits | B-score at 10 µM | Q01959 | LLC-PK1 hDAT cells, [14C]-dopamine uptake with cocaine IC80; actives deviate in either direction;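 active = Z score or B-score, a plate-position-corrected score, falls beyond the plate's 99.7% confidence bounds, in either direction; inactive = both scores lie inside the 99.7% bounds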
Large screens that a line does not name were inactive. Many of the other results were omitted from the sample, so hits are more common in it than they were.

CCOC(=O)c1c(C)c(C(=O)Nc2ccc3c(c2)OCO3)c(C)n1C	none (no result: D1 mod)
COc1ccc(CN(Cc2cccnc2)C(=S)NCCc2ccccc2)cc1OC	DAT uptake mod 2 (no result: AP complement, D1 mod, WNV NS2B-NS3 inh)
CCC1(O)c2ccccc2-c2ncccc21 (stereo unspecified)	none (no result: AP complement, D1 mod, WNV NS2B-NS3 inh)
Cc1cc(C(=O)N2CCN(C(c3ccccc3)c3ccccc3)CC2)on1	none (no result: D1 mod)
NC(=O)[C@@H]1CCNc2c(I)cc([N+](=O)[O-])cc2C(=O)N[C@@H](CCC(=O)O)C(=O)N[C@@H](CO)C(=O)N1	none (no result: AP complement, D1 mod, WNV NS2B-NS3 inh)
Cc1cc(N2CCC(C(=O)NC3CCCCC3)CC2)nc(-c2ccccc2)n1	WNV NS2B-NS3 inh -4.8
CCOC(=O)c1c2n(c3c(NCc4ccccc4)ncnc13)CCCC2	DAT uptake mod 2.3
COc1ccccc1N1CCN(c2ncnc3c2oc2ccccc23)CC1	AP complement 33.2
O=C(Nc1ccccc1C(=O)NCc1cccnc1)c1ccco1	none (no result: D1 mod)
Cn1nc(-c2ccc(Cl)cc2)c2cc(C(=O)N3CCCC3)sc21	D1 mod -3.2
CC1CCN(c2nc3c(c(=O)[nH]c(=O)n3C)n2CCSc2ncccn2)CC1	none (no result: DAT uptake mod)
O=C(c1cnn2c(C(F)(F)F)cc(-c3ccco3)nc12)N1CCc2ccccc2C1	none
COC(=O)c1ccccc1NC(=O)/C=C/c1cc(OC)c(OC)c(OC)c1	none (no result: AP complement, D1 mod, WNV NS2B-NS3 inh)
Brc1cccc(-c2nnc3n2CCCCC3)c1	none
O=C(NC(Cc1ccccc1)C(=O)O)/C(=C\c1ccc(F)cc1)NC(=O)c1ccccc1 (stereo unspecified)	none (no result: AP complement, D1 mod, WNV NS2B-NS3 inh)
COC(=O)c1ccc(-c2ncc(-c3cccc4ccccc34)o2)cc1	DAT uptake mod 3.03 (no result: AP complement, D1 mod, WNV NS2B-NS3 inh)
COc1cc2c(cc1NC(=O)CSCC(=O)O)oc1ccccc12	none (no result: D1 mod)
COC(=O)c1ccc2c(c1)C(C)(C)C(/C=C/c1ccccc1O)=[N+]2C	DAT uptake mod -3.58 (no result: AP complement, D1 mod, WNV NS2B-NS3 inh)
Cc1nc2ncnn2c(N2CCN(C(c3ccccc3)c3ccccc3)CC2)c1C	DAT uptake mod 3.2
Cc1cc(C(=O)N2CCC(C(F)(F)F)n3nccc32)on1 (stereo unspecified)	DAT uptake mod -2.87
CC(=NC1CCCCC1)C1=C(O)c2ccccc2C1=O	DAT uptake mod 2 (no result: AP complement)
O=C(COC(=O)c1cccs1)c1ccc2c(c1)OCCO2	D1 mod -2.97
O=C(COC(=O)c1cccs1)c1ccc2ccccc2c1	none (no result: AP complement, D1 mod, WNV NS2B-NS3 inh)
CCc1cccc(C)c1NC(=O)C1=C(C(=O)O)CCCC1	none
COc1cc(C2c3c(oc4c(C)cc(C)cc4c3=O)C(=O)N2Cc2cccnc2)ccc1O (stereo unspecified)	D1 mod 11.5
COc1cc2c(cc1NC(=O)CC1SC(N3CCCC3)=NC1=O)oc1ccccc12 (stereo unspecified)	DAT uptake mod -8.3
CCCCn1c(SCC(=O)N2CCC(C)CC2)nc2cc(S(N)(=O)=O)ccc21	DAT uptake mod 3.28
COc1nc(C)ccc1-c1noc(-c2ccco2)n1	D1 mod -1.3
CCc1nc(SCC(=O)N2CCCc3ccccc32)c2c(=O)n(C)c(=O)n(C)c2n1	none (no result: DAT uptake mod)
C=CCOc1c(Cl)cc(/C=N/O)cc1OC	none
O=C(CCl)NCc1c(Cl)cccc1-n1cccc1	none (no result: AP complement, D1 mod, WNV NS2B-NS3 inh)
Cc1nc(-c2c(-c3ccc(O)cc3O)noc2C(F)(F)F)cs1	none (no result: AP complement, D1 mod)
COc1cc2cc(CN(Cc3nnnn3Cc3ccco3)C3CCCCC3)c(=O)[nH]c2cc1OC	DAT uptake mod 3
CCOc1ccccc1CN(Cc1ccco1)S(=O)(=O)c1ccc(-n2cnnn2)c(OC)c1	none
COc1ccccc1CNC(=O)c1cnc2ccccn2c1=O	DAT uptake mod 3.51
COc1ccc(CCNS(=O)(=O)c2ccc3c(c2)CCN3C(=O)C2CC2)cc1OC	none
CC(C)c1nc(SCC(=O)N2CCN(c3ccccc3)CC2)c2c(=O)n(C)c(=O)n(C)c2n1	D1 mod -3.9
CCOC(=O)C1=CN(c2cccc(F)c2)C=C(C(=O)OCC)C1c1cc(OC)c(O)c([N+](=O)[O-])c1	none (no result: AP complement, D1 mod, WNV NS2B-NS3 inh)
CCc1ccc2oc(-c3cc(N=Cc4cccc(OC)c4O)ccc3O)nc2c1	D1 mod -5.6 (no result: AP complement)
CCN(CC)c1ccc(N2C(=O)/C(=C/c3cccnc3)SC2=S)cc1	none (no result: AP complement, D1 mod, WNV NS2B-NS3 inh)
CCCN1CCCc2cc(CN)ccc21	DAT uptake mod -2.38
O=S(=O)(c1ccccc1)N1CCN(C2CCN(Cc3ccccc3)CC2)CC1	none
CCCCCN=Cc1c(C)[nH]n(-c2nc3ccccc3s2)c1=O	DAT uptake mod 2.5
COc1ccc(CCc2cc(OC)cc(=O)o2)cc1	none (no result: AP complement, D1 mod, WNV NS2B-NS3 inh)

Screening results from PubChem.
